Laboratory results as given in ChEMBL document CHEMBL1131501, “Cytotoxic activities of Mannich bases of chalcones and related compounds” (J Med Chem, 1998).
One block for each molecule: values may come before it.

Legend:
Format in all cases: functional, cell-based
[1] = species on record: Homo sapiens; test: Concentration required to inhibit 50% growth of human Molt 4/C8 T-lymphocyte cells; settings: Molt4/C8
[2] = species on record: Homo sapiens; test: Concentration required to inhibit 50% growth of Human CEM T-lymphocytes cells; settings: CCRF-CEM
[3] = test system: L1210; test: Concentration required to inhibit 50% growth of L1210 leukemia cells; settings: Mus musculus
[4] = test system: P388; test: Inhibition of proliferation of murine P388 cells; settings: Mus musculus
[5] = test system: Tumor Cell line; test: Evaluation for cytotoxicity to human tumor cell lines.
In short: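 Panel of about 55-60 human tumor lines (leukemia, melanoma, non-small cell lung, colon, CNS, ovarian, renal, prostate, breast) exposed to 10⁻⁸ to 10⁻⁴ M. Growth inhibition was read as intact-cell recovery relative to vehicle control after 48 h.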

Compound: O=C(/C=C/c1ccc([N+](=O)[O-])cc1)c1ccc(O)cc1
IC50 [1]: 5.94 µM
IC50 [2]: 2.23 µM
IC50 [3]: 7.32 µM
IC50 [4]: 13.1 µM

Compound: O=C(/C=C/c1ccc(O)cc1)c1ccccc1 [4-HYDROXYCHALCONE]
IC50 [1]: 8.58 µM
IC50 [2]: 9.31 µM
IC50 [3]: 37.9 µM
IC50 [4]: 14.3 µM

Compound: CN(C)Cc1cc(/C=C/C(=O)c2ccccc2)cc(CN(C)C)c1O
IC50 [1]: 98 µM
IC50 [2]: 22.1 µM
IC50 [3]: 108 µM
IC50 [4]: > 50 µM

Compound: O=C(/C=C/C=C/c1ccccc1)c1ccc(O)cc1
IC50 [1]: 30.8 µM
IC50 [2]: 10 µM
IC50 [3]: 33.8 µM
IC50 [4]: 8.83 µM

Compound: O=C(/C=C/c1ccccc1)Oc1ccc(C(=O)/C=C/c2ccccc2)cc1
IC50 [1]: 39.2 µM
IC50 [2]: 13.2 µM
IC50 [3]: 46.5 µM
IC50 [4]: 4.62 µM

Compound: O=C(/C=C/c1ccc(F)cc1)c1ccc(O)cc1
IC50 [1]: 16.1 µM
IC50 [2]: 3.3 µM
IC50 [3]: 15.7 µM
IC50 [4]: 8.55 µM

Compound: CN(C)Cc1cc(C(=O)/C=C/c2cccc(Cl)c2)cc(CN(C)C)c1O
IC50 [1]: 5.75 µM
IC50 [2]: 2.68 µM
IC50 [5]: 4.68 µM
IC50 [3]: 5.96 µM
IC50 [4]: 8.66 µM

Compound: CN(C)Cc1cc(/C=C/C(=O)c2ccc(Cl)c(Cl)c2)cc(CN(C)C)c1O
IC50 [1]: 12.4 µM
IC50 [2]: 10.4 µM
IC50 [3]: 9.32 µM
IC50 [4]: 5.45 µM

Compound: CN(C)Cc1cc(C(=O)/C=C/c2cc(F)ccc2F)cc(CN(C)C)c1O
IC50 [1]: 15.4 µM
IC50 [2]: 2.91 µM
IC50 [3]: 15.9 µM
IC50 [4]: 8.86 µM

Compound: CN(C)Cc1cc(C(=O)/C=C/c2ccc(O)cc2)cc(CN(C)C)c1O
IC50 [1]: 44.3 µM
IC50 [2]: 39.1 µM
IC50 [5]: 39.8 µM
IC50 [3]: 54 µM
IC50 [4]: > 50 µM

Compound: CN(C)Cc1cc(C(=O)/C=C/c2c(Cl)cccc2Cl)cc(CN(C)C)c1O
IC50 [1]: 5.38 µM
IC50 [2]: 4.33 µM
IC50 [5]: 5.88 µM
IC50 [3]: 3.83 µM
IC50 [4]: 5.92 µM

Compound: N[C@@H](Cc1ccc(N(CCCl)CCCl)cc1)C(=O)O
IC50 [5]: 26.3 µM

Compound: CN(C)Cc1cc(C(=O)/C=C/c2ccc([N+](=O)[O-])cc2)cc(CN(C)C)c1O
IC50 [1]: 4.82 µM
IC50 [2]: 1.75 µM
IC50 [5]: 8.91 µM
IC50 [3]: 8.73 µM
IC50 [4]: 17.7 µM

Compound: O=C(/C=C/c1ccc(Cl)cc1Cl)c1ccc(O)cc1
IC50 [1]: 13.9 µM
IC50 [2]: 10.2 µM
IC50 [3]: 25.2 µM
IC50 [4]: 7.89 µM

Compound: CN(C)Cc1cc(C(=O)/C=C/c2ccc(Cl)cc2)cc(CN(C)C)c1O
IC50 [1]: 8.41 µM
IC50 [2]: 6.48 µM
IC50 [5]: 10 µM
IC50 [3]: 8.33 µM
IC50 [4]: 13.7 µM

Compound: CN(C)Cc1cc(C(=O)/C=C/c2ccc(Cl)cc2Cl)cc(CN(C)C)c1O
IC50 [1]: 5.74 µM
IC50 [2]: 4.87 µM
IC50 [5]: 3.09 µM
IC50 [3]: 5.28 µM
IC50 [4]: 5.44 µM

Compound: O=C(/C=C/c1ccc(Br)cc1)c1ccc(O)cc1
IC50 [1]: 6.07 µM
IC50 [2]: 1.98 µM
IC50 [3]: 13.2 µM
IC50 [4]: 16.6 µM

Compound: CN(C)Cc1cc(C(=O)/C=C/c2ccccc2)cc(CN(C)C)c1O
IC50 [1]: 20.7 µM
IC50 [2]: 19.6 µM
IC50 [5]: 21.9 µM
IC50 [3]: 17.7 µM
IC50 [4]: 29.6 µM

Compound: CN(C)Cc1cc(C(=O)/C=C/c2ccc(/C=C/C(=O)c3cc(CN(C)C)c(O)c(CN(C)C)c3)cc2)cc(CN(C)C)c1O
IC50 [5]: 26.9 µM

Compound: O=C(/C=C/c1ccccc1Cl)c1ccc(O)cc1
IC50 [1]: 18.2 µM
IC50 [2]: 13.9 µM
IC50 [3]: 24.5 µM
IC50 [4]: 6.85 µM

Compound: O=C(/C=C/c1ccccc1)c1ccc(O)cc1 [4'-HYDROXYCHALCONE]
IC50 [1]: 13.1 µM
IC50 [2]: 14.7 µM
IC50 [3]: 23.5 µM
IC50 [4]: 3.12 µM

Compound: O=C(/C=C/c1ccccc1)c1ccccc1 [CHALCONE]
IC50 [1]: 12.7 µM
IC50 [2]: 12.5 µM
IC50 [5]: 8.32 µM
IC50 [3]: 41.4 µM
IC50 [4]: 9.63 µM

Compound: CN(C)Cc1cc(C(=O)/C=C/c2ccc(Cl)c(Cl)c2)cc(CN(C)C)c1O
IC50 [1]: 6.99 µM
IC50 [2]: 2.48 µM
IC50 [5]: 2.35 µM
IC50 [3]: 2.49 µM
IC50 [4]: 5.09 µM

Compound: O=C(/C=C/c1ccccc1)Oc1ccc(C(=O)/C=C/c2ccc(Cl)cc2)cc1
IC50 [1]: 220 µM
IC50 [2]: 45.3 µM
IC50 [3]: 265 µM
IC50 [4]: 3.82 µM

Compound: CN(C)Cc1cc(C(=O)/C=C/c2c(F)cccc2Cl)cc(CN(C)C)c1O
IC50 [1]: 7.92 µM
IC50 [2]: 7.74 µM
IC50 [5]: 9.12 µM
IC50 [3]: 8.29 µM

Compound: CN(C)Cc1cc(C(=O)/C=C/c2ccccc2Cl)cc(CN(C)C)c1O
IC50 [1]: 7.13 µM
IC50 [2]: 8.08 µM
IC50 [5]: 9.55 µM
IC50 [3]: 6.84 µM
IC50 [4]: 13.2 µM

Compound: Cc1ccc(/C=C/C(=O)c2ccc(O)cc2)cc1
IC50 [1]: 25.4 µM
IC50 [2]: 11.3 µM
IC50 [3]: 24.7 µM
IC50 [4]: 5.51 µM

Compound: CN(C)Cc1cc(/C=C/C(=O)c2ccc(Br)cc2)cc(CN(C)C)c1O
IC50 [1]: 39.2 µM
IC50 [2]: 21.9 µM
IC50 [3]: 32.3 µM
IC50 [4]: 15.1 µM

The remaining molecules from weak to strong by IC50 [3], led by results:

IC50 [3]: 395 µM
IC50 [4]: 0.564 µM
Compound: O=C(/C=C/c1ccc(/C=C/C(=O)c2ccc(O)cc2)cc1)c1ccc(O)cc1
IC50 [1]: 30.3 µM
IC50 [2]: 78.6 µM
IC50 [5]: 93.3 µM

IC50 [3]: 40.1 µM
IC50 [4]: 30.8 µM
Compound: Cc1ccc(/C=C/C(=O)c2cc(CN(C)C)c(O)c(CN(C)C)c2)cc1
IC50 [1]: 40.2 µM
IC50 [2]: 35.2 µM
IC50 [5]: 17.8 µM

IC50 [3]: 39.5 µM
IC50 [4]: 10.2 µM
Compound: COc1ccc(/C=C/C(=O)c2ccc(OC(=O)/C=C/c3ccccc3)cc2)cc1
IC50 [1]: 27.9 µM
IC50 [2]: 10.8 µM

IC50 [3]: 33.8 µM
IC50 [4]: 8.53 µM
Compound: O=C(/C=C/c1ccc(O)cc1)c1ccc(Cl)c(Cl)c1
IC50 [1]: 10.8 µM
IC50 [2]: 20 µM

IC50 [3]: 32.2 µM
IC50 [4]: 8.7 µM
Compound: COc1ccc(/C=C/C(=O)c2ccc(O)cc2)cc1
IC50 [1]: 27.9 µM
IC50 [2]: 5.9 µM

IC50 [3]: 25.8 µM
IC50 [4]: 44.1 µM
Compound: COc1ccc(/C=C/C(=O)c2cc(CN(C)C)c(O)c(CN(C)C)c2)cc1
IC50 [1]: 25.3 µM
IC50 [2]: 14.8 µM
IC50 [5]: 29.5 µM

IC50 [3]: 21.2 µM
IC50 [4]: 2.82 µM
Compound: O=C(/C=C/c1cccc(Cl)c1)c1ccc(O)cc1
IC50 [1]: 6.8 µM
IC50 [2]: 5.4 µM

IC50 [3]: 16.9 µM
IC50 [4]: 26.9 µM
Compound: CN(C)Cc1cc(C(=O)/C=C/c2ccc(F)cc2)cc(CN(C)C)c1O
IC50 [1]: 17.2 µM
IC50 [2]: 13.8 µM
IC50 [5]: 20 µM

IC50 [3]: 15.7 µM
IC50 [4]: 10.3 µM
Compound: O=C(/C=C/c1ccccc1)c1cc(CN2CCOCC2)c(O)c(CN2CCOCC2)c1
IC50 [1]: 17.2 µM
IC50 [2]: 6.11 µM
IC50 [5]: 14.5 µM

IC50 [3]: 13.1 µM
IC50 [4]: 11.7 µM
Compound: O=C(/C=C/c1ccc(Cl)c(Cl)c1)c1ccc(O)cc1
IC50 [1]: 5.66 µM
IC50 [2]: 1.71 µM

IC50 [3]: 13 µM
IC50 [4]: 2.49 µM
Compound: O=C(/C=C/c1ccc(C(F)(F)F)cc1)c1ccc(O)cc1
IC50 [1]: 6.33 µM
IC50 [2]: 1.88 µM

IC50 [3]: 12.2 µM
IC50 [4]: 0.864 µM
Compound: O=C(/C=C/c1cc(F)ccc1F)c1ccc(O)cc1
IC50 [1]: 7.88 µM
IC50 [2]: 3.57 µM

IC50 [3]: 9.07 µM
IC50 [4]: 3.67 µM
Compound: O=C(/C=C/c1ccc(Cl)cc1)c1ccc(O)cc1
IC50 [1]: 6.91 µM
IC50 [2]: 3.47 µM

IC50 [3]: 8.14 µM
IC50 [4]: 3.67 µM
Compound: CN(C)Cc1cc(C(=O)/C=C/c2ccc(C(F)(F)F)cc2)cc(CN(C)C)c1O
IC50 [1]: 8.3 µM
IC50 [2]: 1.56 µM

IC50 [3]: 7.09 µM
IC50 [4]: 10.9 µM
Compound: CN(C)Cc1cc(C(=O)/C=C/c2ccc(Br)cc2)cc(CN(C)C)c1O
IC50 [1]: 8.42 µM
IC50 [2]: 4.78 µM
IC50 [5]: 6.31 µM

IC50 [3]: 5.15 µM
IC50 [4]: 3.17 µM
Compound: O=C(/C=C/c1c(Cl)cccc1Cl)c1ccc(O)cc1
IC50 [1]: 5.15 µM
IC50 [2]: 1.36 µM
